# From ChEMBL document CHEMBL1143896, “Discovery of piperazinylimidazo[1,2-a]pyridines as novel S4 binding elements for orally active factor Xa inhibitors” (Bioorg Med Chem, 2008)
# Active and inactive are the calls of the source. No cut-off for these calls is given here.
# Assays:
# Coagulation factor X = Coagulation factor X (Homo sapiens, UniProt P00742); test: Inhibition of human factor 10a
# Plasma [1] = test: Anticoagulant potency in human plasma assessed as concentration required to double prothrombin time; type: functional
# In short: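 Compound in DMSO is added to normal human plasma (3% v/v) and preincubated 4 min at 37 °C. Clotting is started with thromboplastin and timed on an automatic coagulometer. Prolongation is measured against a DMSO control. The concentration that doubles clotting time comes from a least-squares regression, as a mean of duplicate measurements.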
# Plasma [2] = test: Anticoagulant potency in ICR mouse plasma assessed as concentration required to double prothrombin time; type: functional
# CYP3A4 = CYP3A4 (Homo sapiens, UniProt P08684); test: Inhibition of human CYP3A4 at 10 uM; type: ADME
# Chain of CYP3A4 (P08684 whole entry): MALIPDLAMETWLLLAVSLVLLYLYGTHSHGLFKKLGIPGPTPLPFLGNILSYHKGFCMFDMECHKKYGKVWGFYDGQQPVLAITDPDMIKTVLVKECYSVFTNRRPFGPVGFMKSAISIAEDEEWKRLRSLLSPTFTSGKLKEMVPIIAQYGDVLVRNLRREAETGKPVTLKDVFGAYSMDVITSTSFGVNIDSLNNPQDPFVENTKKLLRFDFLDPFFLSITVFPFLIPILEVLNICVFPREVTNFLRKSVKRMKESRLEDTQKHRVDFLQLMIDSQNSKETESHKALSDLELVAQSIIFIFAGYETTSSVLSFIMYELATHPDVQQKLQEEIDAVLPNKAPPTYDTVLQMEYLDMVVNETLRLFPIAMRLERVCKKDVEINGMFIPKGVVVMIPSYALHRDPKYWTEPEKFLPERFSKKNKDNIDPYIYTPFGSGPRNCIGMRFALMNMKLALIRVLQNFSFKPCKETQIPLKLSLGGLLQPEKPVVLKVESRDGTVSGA
# In short: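 CYP3A4 from human B-lymphoblastoid cells expressing the enzyme (10 nM) is incubated with 100 µM testosterone and 10 µM compound for 30 min at 37 °C. 6β-Hydroxytestosterone is measured by HPLC-UV and reported as % inhibition.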
# Mus musculus [3] = test: Ex vivo anticoagulant potency in ICR mouse blood assessed as prothrombin time at 30 mg/kg, po after 1 hr relative to control; type: functional
# In short: (§1)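 Male ICR mice (30–35 g) are fasted >12 h and dosed orally as a suspension in 0.5% methylcellulose; controls get vehicle. At 1 h, blood is drawn from the abdominal aorta under pentobarbital (50 mg/kg ip) into 3.8% citrate (9:1). Plasma is spun at 1000g for 10 min, preincubated 4 min at 37 °C, clotted with thromboplastin and timed. The read-out is the clotting-time ratio versus vehicle controls.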
# Mus musculus [4] = test: Ex vivo anticoagulant potency in ICR mouse blood assessed as 1.4 times prolongation of prothrombin time at 100 mg/kg, po after 1 hr relative to control; type: functional, organism-based; parameters: dose 100 mg/kg; in short: as §1
# Mus musculus [5] = test: Ex vivo anticoagulant potency in ICR mouse blood assessed as 1.1 times prolongation of prothrombin time at 30 mg/kg, po after 1 hr relative to control; type: functional, organism-based; parameters: dose 30 mg/kg; in short: as §1
# [6] = Tmax in cynomolgus monkey at 3 mg/kg, po; type: ADME, organism-based, Macaca fascicularis; parameters: dose 3 mg/kg, route oral; details: in vivo
# In short: (§2)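 Fasted male cynomolgus monkeys (n = 3) are dosed iv in DMA/PEG400 or orally as a 0.5% methylcellulose suspension. Femoral vein blood is taken up to 24 h (from 5 min iv, from 15 min po). Plasma is deproteinized with acetonitrile, diluted with 0.01 mol/L ammonium formate at pH 3.0, and measured by LC/MS/MS. Values are means ± SD of three.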
# [7] = target: Tissue-type plasminogen activator (Homo sapiens, UniProt P00750); test: Inhibition of human tPA after 30 mins
# Chain of Tissue-type plasminogen activator (P00750 whole entry): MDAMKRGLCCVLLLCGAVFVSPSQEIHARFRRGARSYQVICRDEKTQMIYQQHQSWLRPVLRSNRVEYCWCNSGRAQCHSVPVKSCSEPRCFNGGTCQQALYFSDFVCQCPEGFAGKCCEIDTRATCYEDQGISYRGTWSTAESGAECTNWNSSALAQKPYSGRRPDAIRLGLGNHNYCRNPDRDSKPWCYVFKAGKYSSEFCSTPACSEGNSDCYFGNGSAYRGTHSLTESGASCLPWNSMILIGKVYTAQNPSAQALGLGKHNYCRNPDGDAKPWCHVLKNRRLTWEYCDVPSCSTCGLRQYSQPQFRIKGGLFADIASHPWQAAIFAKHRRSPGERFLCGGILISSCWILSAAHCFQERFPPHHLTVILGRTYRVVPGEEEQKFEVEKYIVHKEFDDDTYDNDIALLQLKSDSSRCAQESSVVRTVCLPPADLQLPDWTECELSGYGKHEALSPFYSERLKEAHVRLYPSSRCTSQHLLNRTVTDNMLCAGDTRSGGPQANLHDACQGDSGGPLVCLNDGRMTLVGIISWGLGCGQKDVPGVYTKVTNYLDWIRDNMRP
# In short: (§3)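 Human proteases are incubated with compound for 30 min at 37 °C. Enzyme and substrate pairs are: thrombin 0.080 U/mL with S-2366; trypsin 0.040 µg/mL with S-2222; plasmin 0.040 U/mL with S-2366; kallikrein 0.020 U/mL with S-2302; t-PA 4000 U/mL with S-2288. p-Nitroanilide release is followed continuously for 5 min at 405 nm. Ki comes from Lineweaver–Burk plots at varied substrate levels, as means of three determinations.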
# [8] = Cmax in cynomolgus monkey at 3 mg/kg, po; type: ADME, organism-based, Macaca fascicularis; parameters: dose 3 mg/kg, route oral; details: in vivo; in short: as §2
# [9] = Volume of distribution at steady state in cynomolgus monkey at 0.3 mg/kg, iv; type: ADME, organism-based, Macaca fascicularis; parameters: dose 0.3 mg/kg, route intravenous; details: in vivo, read-out: Vdss; in short: as §2
# Prothrombin = Prothrombin (Homo sapiens, UniProt P00734); test: Inhibition of human thrombin after 30 mins; in short: as §3
# [10] = Drug concentration in cynomolgus monkey at 0.3 mg/kg, iv after 5 mins; type: ADME, organism-based, Macaca fascicularis; parameters: dose 0.3 mg/kg, route intravenous; details: in vivo, read-out: Drug uptake; in short: as §2
# [11] = Oral bioavailability in cynomolgus monkey at 3 mg/kg; type: ADME, organism-based, Macaca fascicularis; details: in vivo; in short: as §2
# [12] = AUC in cynomolgus monkey at 0.3 mg/kg, iv; type: ADME, organism-based, Macaca fascicularis; parameters: dose 0.3 mg/kg, route intravenous; details: plasma; in short: as §2
# [13] = Total clearance in cynomolgus monkey at 0.3 mg/kg, iv; type: ADME, organism-based, Macaca fascicularis; parameters: dose 0.3 mg/kg, route intravenous; details: in vivo; in short: as §2
# [14] = Mean residence time in cynomolgus monkey at 0.3 mg/kg, iv; type: ADME, organism-based, Macaca fascicularis; parameters: dose 0.3 mg/kg, route intravenous; details: in vivo; in short: as §2
# Plasminogen = Plasminogen (Homo sapiens, UniProt P00747); test: Inhibition of human plasmin after 30 mins; in short: as §3
# Chain of Plasminogen (P00747 97-580 limits assumed): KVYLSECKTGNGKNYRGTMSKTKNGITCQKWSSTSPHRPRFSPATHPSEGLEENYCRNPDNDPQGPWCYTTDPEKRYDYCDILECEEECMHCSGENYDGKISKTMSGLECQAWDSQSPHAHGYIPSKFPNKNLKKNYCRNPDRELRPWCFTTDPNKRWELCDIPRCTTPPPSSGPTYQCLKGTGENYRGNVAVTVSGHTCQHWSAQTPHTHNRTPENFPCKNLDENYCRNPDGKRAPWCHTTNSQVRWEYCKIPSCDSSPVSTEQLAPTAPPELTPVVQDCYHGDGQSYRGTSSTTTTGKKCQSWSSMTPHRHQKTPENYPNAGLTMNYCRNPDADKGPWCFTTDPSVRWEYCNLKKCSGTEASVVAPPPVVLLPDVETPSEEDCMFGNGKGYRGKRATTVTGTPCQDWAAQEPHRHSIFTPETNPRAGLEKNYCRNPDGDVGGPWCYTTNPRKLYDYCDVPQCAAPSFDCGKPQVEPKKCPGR
# Chain of Plasminogen (P00747 581-810 limits assumed): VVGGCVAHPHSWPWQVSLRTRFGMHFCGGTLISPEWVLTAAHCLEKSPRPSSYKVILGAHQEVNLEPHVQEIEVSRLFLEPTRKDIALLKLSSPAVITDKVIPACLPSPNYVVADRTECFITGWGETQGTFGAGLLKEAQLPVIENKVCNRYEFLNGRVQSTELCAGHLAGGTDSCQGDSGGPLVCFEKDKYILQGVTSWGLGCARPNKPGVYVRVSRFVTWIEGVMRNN
# [15] = Mean residence time in cynomolgus monkey at 3 mg/kg, po; type: ADME, organism-based, Macaca fascicularis; parameters: dose 3 mg/kg, route oral; details: in vivo; in short: as §2
# [16] = AUC in cynomolgus monkey at 3 mg/kg, po; type: ADME, organism-based, Macaca fascicularis; parameters: dose 3 mg/kg, route oral; details: plasma; in short: as §2
# Trypsin = Trypsin (Homo sapiens, UniProt P07477+P07478+P35030); test: Inhibition of human trypsin after 30 mins; type: protein assay; in short: as §3
# Plasma kallikrein = Plasma kallikrein (Homo sapiens, UniProt P03952); test: Inhibition of human kallikrein after 30 mins; in short: as §3
# Chain of Plasma kallikrein (P03952 20-390 limits assumed): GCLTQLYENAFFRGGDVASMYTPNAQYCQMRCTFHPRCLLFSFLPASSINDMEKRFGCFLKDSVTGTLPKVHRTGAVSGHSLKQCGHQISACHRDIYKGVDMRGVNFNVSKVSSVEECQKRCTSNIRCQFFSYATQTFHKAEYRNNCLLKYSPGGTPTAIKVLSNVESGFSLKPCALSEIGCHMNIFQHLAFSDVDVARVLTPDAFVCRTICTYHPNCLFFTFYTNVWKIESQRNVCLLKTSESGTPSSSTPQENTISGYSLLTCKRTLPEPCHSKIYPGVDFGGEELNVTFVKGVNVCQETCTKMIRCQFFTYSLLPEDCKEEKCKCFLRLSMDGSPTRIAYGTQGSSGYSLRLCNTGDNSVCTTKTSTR
# Chain of Plasma kallikrein (P03952 391-638 limits assumed): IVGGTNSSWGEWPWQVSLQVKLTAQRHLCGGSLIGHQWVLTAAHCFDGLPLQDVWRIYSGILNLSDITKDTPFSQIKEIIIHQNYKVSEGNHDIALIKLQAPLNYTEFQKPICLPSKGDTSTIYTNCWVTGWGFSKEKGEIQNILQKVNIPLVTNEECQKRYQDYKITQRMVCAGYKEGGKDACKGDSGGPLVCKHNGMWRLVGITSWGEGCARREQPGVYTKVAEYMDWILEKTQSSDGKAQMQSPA
# Chain of Coagulation factor X (P00742 41-179 limits assumed): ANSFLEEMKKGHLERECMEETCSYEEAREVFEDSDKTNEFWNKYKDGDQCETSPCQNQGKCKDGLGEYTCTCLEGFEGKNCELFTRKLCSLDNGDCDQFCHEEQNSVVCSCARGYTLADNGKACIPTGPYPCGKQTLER
# Chain of Coagulation factor X (P00742 235-488 limits assumed): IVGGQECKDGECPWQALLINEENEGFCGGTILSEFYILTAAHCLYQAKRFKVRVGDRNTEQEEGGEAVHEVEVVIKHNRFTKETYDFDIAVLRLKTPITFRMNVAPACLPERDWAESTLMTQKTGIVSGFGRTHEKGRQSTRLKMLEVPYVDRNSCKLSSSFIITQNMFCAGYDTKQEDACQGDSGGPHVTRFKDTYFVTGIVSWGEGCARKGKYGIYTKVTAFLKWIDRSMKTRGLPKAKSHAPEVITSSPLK
SMILES,IC50 (Coagulation factor X) [nM],2PT (Plasma [1]) [µM],2PT (Plasma [2]) [µM],inhibition at 10 µM (CYP3A4) [%],Ratio (Mus musculus [3]),other results
CCOC(=O)Cc1cn2c(N3CCN(C(=O)CCS(=O)(=O)c4ccc5cc(Cl)ccc5c4)CC3)cccc2n1,93,5.1,,,,
CNC(=O)Cc1cn2c(N3CCN(C(=O)CCS(=O)(=O)c4ccc5cc(Cl)ccc5c4)CC3)cccc2n1,41,2,,,,
Cc1cn2c(N3CCN(C(=O)CCS(=O)(=O)c4ccc5cc(Cl)ccc5c4)CC3)cccc2n1,12,0.96,1.3,58,2.9,
CC(C)(O)c1cn2c(N3CCN(C(=O)CCS(=O)(=O)c4ccc5cc(Cl)ccc5c4)CC3)cccc2n1,18,2.1,,,,
O=C(CCS(=O)(=O)c1ccc2cc(Cl)ccc2c1)N1CCN(c2cccc3nccn23)CC1,21,1.4,1.7,45,2.5,
CC(O)c1cn2c(N3CCN(C(=O)CCS(=O)(=O)c4ccc5cc(Cl)ccc5c4)CC3)cccc2n1 (stereo not given),20,1.2,1.8,23,2.5,
O=C(CCS(=O)(=O)c1ccc2cc(Cl)ccc2c1)N1CCN(c2cccc3ncc([N+](=O)[O-])n23)CC1,24,3.6,,,,
O=C(CCS(=O)(=O)c1ccc2cc(Cl)ccc2c1)N1CCN(c2ccc3nccn3c2)CC1,87,2.9,,,,
O=C(CCS(=O)(=O)c1ccc2cc(Cl)ccc2c1)N1CCN(c2ccn3ccnc3c2)CC1,78,2.2,,,,
CC(=N)N1CC[C@H](Oc2ccc([C@H](Cc3ccc4ccc(C(=N)N)cc4c3)C(=O)O)cc2)C1 [DX-9065A],,0.81,,,,Activity (Mus musculus [4]): Active; Activity (Mus musculus [5]): Active
NC(=O)Cc1cn2c(N3CCN(C(=O)CCS(=O)(=O)c4ccc5cc(Cl)ccc5c4)CC3)cccc2n1,45,2.1,,,,
O=C(CCS(=O)(=O)c1ccc2cc(Cl)ccc2c1)N1CCN(c2cccc3nc(CO)cn23)CC1,9,1.4,1.4,15,1.3,Tmax [6]: 1.33 h; Ki [7]: > 60000 nM; Cmax [8]: 500 ng/mL; Vd [9]: 0.81 L/kg; Ki (Prothrombin): 960 nM; concentration at 5 min [10]: 540 ng/mL; bioavailability [11]: 30.5%; AUC [12]: 730 ng·h/mL; clearance [13]: 7.33 mL/min/kg; MRT [14]: 1.97 h; Ki (Plasminogen): > 60000 nM; MRT [15]: 3.6 h; Ki (Coagulation factor X): 8 nM; AUC [16]: 2260 ng·h/mL; Ki (Trypsin): > 60000 nM; Ki (Plasma kallikrein): 14000 nM
O=C(CCS(=O)(=O)c1ccc2cc(Cl)ccc2c1)N1CCN(c2cccc3ncc(CO)n23)CC1,29,1.7,,,,
CC(=O)Nc1cnc2cccc(N3CCN(C(=O)CCS(=O)(=O)c4ccc5cc(Cl)ccc5c4)CC3)n12,24,1.8,,,,
CN(C)C(=O)Cc1cn2c(N3CCN(C(=O)CCS(=O)(=O)c4ccc5cc(Cl)ccc5c4)CC3)cccc2n1,57,2.5,,,,
CN(C(=O)CCS(=O)(=O)c1ccc2cc(Cl)ccc2c1)C1CCN(c2cccc3nccn23)CC1,840,,,,,
Nc1cnc2cccc(N3CCN(C(=O)CCS(=O)(=O)c4ccc5cc(Cl)ccc5c4)CC3)n12,35,0.73,1.5,52,2.4,
CC(C)(O)Cc1cn2c(N3CCN(C(=O)CCS(=O)(=O)c4ccc5cc(Cl)ccc5c4)CC3)cccc2n1,22,0.86,1.7,26,2.4,
CC(O)Cc1cn2c(N3CCN(C(=O)CCS(=O)(=O)c4ccc5cc(Cl)ccc5c4)CC3)cccc2n1 (stereo not given),18,1.1,1.5,33,3.2,
